Assay results: ChEMBL document CHEMBL1932983, “Towards a stable noeuromycin analog with a D-manno configuration: synthesis and glycosidase inhibition of D-manno-like tri- and tetrahydroxylated azepanes” (Bioorg Med Chem, 2012)
Active and inactive are the calls of the source. No cut-off for these calls is given here.

How the values were obtained:
[1] = molecular target: T1, Uncharacterized protein (Sus scrofa) (UniProt I3LIR5); experiment: Inhibition of pig kidney trehalase at 1000 uM
T1 sequence (whole entry): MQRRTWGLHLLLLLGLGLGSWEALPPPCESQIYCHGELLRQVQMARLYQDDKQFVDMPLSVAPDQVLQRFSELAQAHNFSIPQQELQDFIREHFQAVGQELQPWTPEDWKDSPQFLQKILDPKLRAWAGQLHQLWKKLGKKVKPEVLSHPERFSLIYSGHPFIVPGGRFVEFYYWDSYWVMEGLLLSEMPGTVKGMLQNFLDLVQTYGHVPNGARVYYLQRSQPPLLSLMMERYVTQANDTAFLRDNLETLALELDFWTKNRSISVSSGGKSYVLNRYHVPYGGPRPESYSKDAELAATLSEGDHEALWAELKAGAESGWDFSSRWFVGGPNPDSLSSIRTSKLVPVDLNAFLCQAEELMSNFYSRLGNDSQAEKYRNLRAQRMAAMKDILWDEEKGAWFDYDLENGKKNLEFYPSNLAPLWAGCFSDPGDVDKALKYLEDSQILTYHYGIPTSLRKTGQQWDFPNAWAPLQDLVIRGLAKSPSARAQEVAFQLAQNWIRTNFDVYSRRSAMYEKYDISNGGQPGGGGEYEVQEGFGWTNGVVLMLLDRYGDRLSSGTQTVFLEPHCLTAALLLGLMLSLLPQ
Outline: (§1)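 Commercial glycosidases were tested with a single inhibitor level of 1000 μM, and percent inhibition was recorded. "NI" means less than 50% inhibition at that concentration.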

[2] = molecular target: T2, Tissue alpha-L-fucosidase (Bos taurus) (UniProt Q2KIM0); experiment: Inhibition of bovine kidney alpha-L-fucosidase at 1000 uM; outline: as §1
T2 sequence (whole entry): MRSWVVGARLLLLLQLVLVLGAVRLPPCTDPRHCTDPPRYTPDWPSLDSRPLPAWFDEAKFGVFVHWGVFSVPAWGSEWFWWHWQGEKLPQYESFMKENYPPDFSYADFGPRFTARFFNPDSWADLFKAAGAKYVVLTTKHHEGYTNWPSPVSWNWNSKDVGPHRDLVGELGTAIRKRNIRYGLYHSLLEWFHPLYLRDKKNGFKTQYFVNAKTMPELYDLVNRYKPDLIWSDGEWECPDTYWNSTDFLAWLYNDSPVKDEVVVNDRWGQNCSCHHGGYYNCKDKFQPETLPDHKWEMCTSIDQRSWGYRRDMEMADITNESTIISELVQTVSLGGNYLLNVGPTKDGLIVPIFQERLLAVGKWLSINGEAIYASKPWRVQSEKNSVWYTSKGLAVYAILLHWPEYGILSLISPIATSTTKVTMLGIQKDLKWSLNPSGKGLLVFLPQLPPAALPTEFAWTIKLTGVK

[3] = molecular target: Oligo-1,6-glucosidase IMA1 (Saccharomyces cerevisiae S288c, UniProt P53051); experiment: Inhibition of yeast alpha-glucosidase
[4] = molecular target: Probable alpha-glucosidase Os06g0675700 (Oryza sativa Japonica Group) (UniProt Q653V7); experiment: Inhibition of rice alpha-glucosidase at 1000 uM; outline: as §1
Aspergillus niger = experiment: Inhibition of Aspergillus niger amyloglucosidase at 1000 uM; outline: as §1
[5] = Inhibition of almond beta-glucosidase; parameters: species or system Prunus dulcis
Beta-glucuronidase = molecular target: T3, Beta-glucuronidase (Bos taurus, UniProt A3KMY8); experiment: Inhibition of bovine liver beta glucuronidase
T3 sequence (A3KMY8 whole entry): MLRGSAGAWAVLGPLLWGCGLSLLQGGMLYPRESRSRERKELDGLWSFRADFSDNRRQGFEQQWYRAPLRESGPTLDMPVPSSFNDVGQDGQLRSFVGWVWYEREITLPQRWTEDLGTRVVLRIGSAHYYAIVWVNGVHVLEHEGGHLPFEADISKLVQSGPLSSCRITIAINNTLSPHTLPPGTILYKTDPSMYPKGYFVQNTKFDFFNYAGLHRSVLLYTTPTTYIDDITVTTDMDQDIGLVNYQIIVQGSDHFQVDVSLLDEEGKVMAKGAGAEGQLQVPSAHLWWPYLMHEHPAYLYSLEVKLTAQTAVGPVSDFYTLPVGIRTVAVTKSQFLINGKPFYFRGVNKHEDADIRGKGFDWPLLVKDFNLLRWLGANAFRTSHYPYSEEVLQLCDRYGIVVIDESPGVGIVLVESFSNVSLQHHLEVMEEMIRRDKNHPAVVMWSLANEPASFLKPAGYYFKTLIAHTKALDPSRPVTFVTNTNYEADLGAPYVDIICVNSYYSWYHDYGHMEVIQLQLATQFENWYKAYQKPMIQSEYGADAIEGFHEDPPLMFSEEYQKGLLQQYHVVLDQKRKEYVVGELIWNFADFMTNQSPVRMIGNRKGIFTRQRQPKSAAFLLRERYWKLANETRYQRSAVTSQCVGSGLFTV

[6] = molecular target: T4, Lysosomal alpha-mannosidase (Bos taurus) (UniProt Q29451); experiment: Inhibition of lysosomal alpha-mannosidase in MDBK cells assessed as Man5-8GlcNAc2FOS formation at 0.1 to 1 mM after 24 hrs by HPLC analysis; format: cell-based
T4 sequence (whole entry): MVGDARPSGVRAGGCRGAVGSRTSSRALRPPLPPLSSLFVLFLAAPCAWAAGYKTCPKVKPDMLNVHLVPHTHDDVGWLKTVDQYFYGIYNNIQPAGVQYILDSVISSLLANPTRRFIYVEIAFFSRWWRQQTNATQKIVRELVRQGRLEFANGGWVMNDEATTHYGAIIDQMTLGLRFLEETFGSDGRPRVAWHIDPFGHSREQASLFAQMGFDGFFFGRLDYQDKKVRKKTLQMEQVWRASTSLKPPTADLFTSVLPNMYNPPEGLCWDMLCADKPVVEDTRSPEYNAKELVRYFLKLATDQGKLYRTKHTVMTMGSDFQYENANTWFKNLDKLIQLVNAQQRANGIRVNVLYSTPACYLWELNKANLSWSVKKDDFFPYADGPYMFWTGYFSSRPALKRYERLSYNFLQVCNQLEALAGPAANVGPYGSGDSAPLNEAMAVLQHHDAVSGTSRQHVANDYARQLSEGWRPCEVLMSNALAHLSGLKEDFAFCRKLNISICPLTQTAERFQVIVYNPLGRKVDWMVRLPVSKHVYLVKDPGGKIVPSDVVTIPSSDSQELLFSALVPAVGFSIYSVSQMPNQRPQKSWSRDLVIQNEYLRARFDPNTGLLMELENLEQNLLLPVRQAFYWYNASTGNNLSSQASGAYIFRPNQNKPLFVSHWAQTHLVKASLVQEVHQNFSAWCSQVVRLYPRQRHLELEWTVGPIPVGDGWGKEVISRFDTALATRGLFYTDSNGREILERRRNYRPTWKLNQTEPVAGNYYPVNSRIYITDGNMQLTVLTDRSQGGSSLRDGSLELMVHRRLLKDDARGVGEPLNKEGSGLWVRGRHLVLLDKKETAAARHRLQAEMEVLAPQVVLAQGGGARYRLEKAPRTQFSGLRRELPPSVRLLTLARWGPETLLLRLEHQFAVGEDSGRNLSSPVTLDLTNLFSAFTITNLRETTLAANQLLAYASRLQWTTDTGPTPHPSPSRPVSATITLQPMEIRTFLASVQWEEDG
Outline: (§2)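 MDBK cells were treated with azepanes alongside untreated cells and a swainsonine control (1 mM, 24 h). Free oligosaccharides (FOS) were labelled with 2-AA and profiled by fluorescence HPLC. Mannosylated species were compared: Man3GlcNAc2 and Man5-8GlcNAc2 indicate lysosomal activity, and Man5GlcNAc1 indicates cytosolic mannosidase activity.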

Helix pomatia = experiment: Inhibition of snail beta-mannosidase at 1000 uM; outline: as §1
[7] = Inhibition of jack beans alpha-mannosidase; parameters: species or system Canavalia ensiformis
Penicillium decumbens = experiment: Inhibition of Penicillium decumbens alpha-L-rhamnosidase at 1000 uM; outline: as §1
[8] = Inhibition of coffee beans alpha-galactosidase; parameters: species or system Coffea
Beta-galactosidase = molecular target: T5, Beta-galactosidase (Bos taurus, UniProt Q58D55); experiment: Inhibition of bovine liver beta-galactosidase
T5 sequence (Q58D55 whole entry): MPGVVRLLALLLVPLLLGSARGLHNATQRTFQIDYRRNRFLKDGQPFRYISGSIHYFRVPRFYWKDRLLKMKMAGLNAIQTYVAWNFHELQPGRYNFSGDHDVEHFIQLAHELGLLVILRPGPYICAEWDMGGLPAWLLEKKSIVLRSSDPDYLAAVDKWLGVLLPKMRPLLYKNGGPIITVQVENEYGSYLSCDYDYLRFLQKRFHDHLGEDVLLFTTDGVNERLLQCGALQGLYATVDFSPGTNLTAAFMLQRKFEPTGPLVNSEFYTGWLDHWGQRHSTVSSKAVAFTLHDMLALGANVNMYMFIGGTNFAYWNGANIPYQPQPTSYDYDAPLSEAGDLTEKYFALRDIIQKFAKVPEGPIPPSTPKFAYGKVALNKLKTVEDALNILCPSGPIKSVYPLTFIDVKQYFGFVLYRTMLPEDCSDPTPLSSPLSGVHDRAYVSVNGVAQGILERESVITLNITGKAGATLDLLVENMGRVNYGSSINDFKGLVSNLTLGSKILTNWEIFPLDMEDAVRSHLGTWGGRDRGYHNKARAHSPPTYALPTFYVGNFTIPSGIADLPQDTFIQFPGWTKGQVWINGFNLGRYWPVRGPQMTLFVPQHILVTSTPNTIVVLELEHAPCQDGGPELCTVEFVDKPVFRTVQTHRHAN

Prunus dulcis = experiment: Inhibition of almond beta-glucosidase at 1000 uM; outline: as §1
Coffea = experiment: Inhibition of coffee beans alpha-galactosidase at 1000 uM; outline: as §1
Canavalia ensiformis = experiment: Inhibition of jack beans alpha-mannosidase at 1000 uM; outline: as §1
[9] = molecular target: Oligo-1,6-glucosidase IMA1 (Saccharomyces cerevisiae S288c) (UniProt P53051); experiment: Inhibition of yeast alpha-glucosidase at 1000 uM; outline: as §1
[10] = molecular target: T6, Beta-glucuronidase (Bos taurus) (UniProt A3KMY8); experiment: Inhibition of bovine liver beta glucuronidase at 1000 uM; outline: as §1
T6 sequence (whole entry): T3 sequence (A3KMY8 whole entry)

[11] = molecular target: T4, Lysosomal alpha-mannosidase (Bos taurus); experiment: Inhibition of lysosomal alpha-mannosidase in MDBK cells assessed as Man5-8GlcNAc2FOS formation at 1 mM after 24 hrs by HPLC analysis; format: cell-based; outline: as §2
[12] = molecular target: T7, Tissue alpha-L-fucosidase (Bos taurus, UniProt Q2KIM0); experiment: Inhibition of bovine kidney alpha-L-fucosidase
T7 sequence (Q2KIM0 whole entry): T2 sequence (whole entry)

[13] = molecular target: Probable alpha-glucosidase Os06g0675700 (Oryza sativa Japonica Group, UniProt Q653V7); experiment: Inhibition of rice alpha-glucosidase
MDBK = experiment: Inhibition of cytosolic alpha-mannosidase in MDBK cells assessed as Man5GlcNAc1 formation at 1 mM after 24 hrs by HPLC analysis; format: cell-based; conditions: Bos taurus; outline: as §2
[14] = molecular target: T8, Glucosylceramidase (Bos taurus) (UniProt Q2KHZ8); experiment: Inhibition of bovine liver beta-glucosidase at 1000 uM; outline: as §1
T8 sequence (whole entry): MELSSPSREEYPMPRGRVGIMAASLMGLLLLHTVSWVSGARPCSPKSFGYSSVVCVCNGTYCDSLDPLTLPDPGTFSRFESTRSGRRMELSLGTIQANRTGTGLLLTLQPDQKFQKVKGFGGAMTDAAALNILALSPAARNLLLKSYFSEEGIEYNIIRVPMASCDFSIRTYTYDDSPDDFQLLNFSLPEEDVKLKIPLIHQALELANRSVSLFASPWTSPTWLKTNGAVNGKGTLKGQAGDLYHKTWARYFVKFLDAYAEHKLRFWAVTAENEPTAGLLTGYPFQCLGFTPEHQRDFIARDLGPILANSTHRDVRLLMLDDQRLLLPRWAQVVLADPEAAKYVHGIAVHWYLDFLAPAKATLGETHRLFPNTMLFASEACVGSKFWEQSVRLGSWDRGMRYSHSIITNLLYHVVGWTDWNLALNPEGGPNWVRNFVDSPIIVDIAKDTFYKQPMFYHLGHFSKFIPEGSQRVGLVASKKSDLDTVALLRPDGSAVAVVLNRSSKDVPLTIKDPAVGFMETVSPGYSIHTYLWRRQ

Oligo-1,6-glucosidase IMA1 (Saccharomyces cerevisiae S288c), sequence (P53051 whole entry): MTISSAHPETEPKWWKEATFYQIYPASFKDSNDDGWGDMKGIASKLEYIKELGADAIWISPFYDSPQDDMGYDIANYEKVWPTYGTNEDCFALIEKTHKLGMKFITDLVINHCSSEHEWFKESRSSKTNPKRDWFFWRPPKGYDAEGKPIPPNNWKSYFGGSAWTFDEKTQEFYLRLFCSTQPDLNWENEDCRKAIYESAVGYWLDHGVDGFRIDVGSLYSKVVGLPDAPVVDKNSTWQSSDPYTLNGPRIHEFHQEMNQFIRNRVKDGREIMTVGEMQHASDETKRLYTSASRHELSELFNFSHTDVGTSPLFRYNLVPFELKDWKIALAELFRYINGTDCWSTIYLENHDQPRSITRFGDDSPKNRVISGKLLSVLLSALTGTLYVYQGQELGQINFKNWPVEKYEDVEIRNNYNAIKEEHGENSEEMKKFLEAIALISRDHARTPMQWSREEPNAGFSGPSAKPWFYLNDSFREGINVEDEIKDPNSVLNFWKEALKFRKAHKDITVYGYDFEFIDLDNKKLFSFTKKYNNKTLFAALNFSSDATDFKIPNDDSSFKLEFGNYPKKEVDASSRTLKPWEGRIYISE
Probable alpha-glucosidase Os06g0675700, sequence (Q653V7 whole entry): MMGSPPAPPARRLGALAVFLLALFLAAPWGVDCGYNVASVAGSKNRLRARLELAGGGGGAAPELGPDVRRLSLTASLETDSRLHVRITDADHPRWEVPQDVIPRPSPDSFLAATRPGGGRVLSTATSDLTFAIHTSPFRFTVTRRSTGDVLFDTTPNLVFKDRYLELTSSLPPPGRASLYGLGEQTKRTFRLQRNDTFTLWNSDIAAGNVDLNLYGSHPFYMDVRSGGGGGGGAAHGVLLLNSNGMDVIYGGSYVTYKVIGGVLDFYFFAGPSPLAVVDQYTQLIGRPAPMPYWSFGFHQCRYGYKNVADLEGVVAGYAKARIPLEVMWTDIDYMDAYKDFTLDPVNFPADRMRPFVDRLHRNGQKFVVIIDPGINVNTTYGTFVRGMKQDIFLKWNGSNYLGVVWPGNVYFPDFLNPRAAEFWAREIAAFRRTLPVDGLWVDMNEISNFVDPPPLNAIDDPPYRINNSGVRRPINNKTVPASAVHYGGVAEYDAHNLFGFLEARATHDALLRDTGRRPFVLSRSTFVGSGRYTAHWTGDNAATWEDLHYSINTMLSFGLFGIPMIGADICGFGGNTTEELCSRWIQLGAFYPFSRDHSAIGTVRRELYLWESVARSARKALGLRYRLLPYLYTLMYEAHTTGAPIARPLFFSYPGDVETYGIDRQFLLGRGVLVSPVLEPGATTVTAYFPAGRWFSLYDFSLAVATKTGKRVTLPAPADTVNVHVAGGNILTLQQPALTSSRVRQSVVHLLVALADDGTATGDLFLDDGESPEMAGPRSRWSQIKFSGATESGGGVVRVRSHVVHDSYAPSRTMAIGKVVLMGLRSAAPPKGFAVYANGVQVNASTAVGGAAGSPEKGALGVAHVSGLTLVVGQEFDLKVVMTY
Probable alpha-glucosidase Os06g0675700 (Oryza sativa Japonica Group), sequence (Q653V7 whole entry): as above
Oligo-1,6-glucosidase IMA1, sequence (P53051 whole entry): as the sequence (P53051 whole entry) above

| Compound | inhibition [1] [%] | inhibition [2] [%] | inhibition [4] [%] | inhibition (Aspergillus niger) [%] | IC50 [5] [µM] | IC50 (Beta-glucuronidase) [µM] | inhibition [6] | inhibition (Helix pomatia) [%] | IC50 [7] [µM] | inhibition (Penicillium decumbens) [%] | IC50 [8] [µM] | IC50 (Beta-galactosidase) [µM] | inhibition (Prunus dulcis) [%] | inhibition (Coffea) [%] | inhibition [9] [%] | inhibition [10] [%] | inhibition [11] | IC50 [12] [µM] | IC50 [13] [µM] | further results |
| --- | --- | --- | --- | --- | --- | --- | --- | --- | --- | --- | --- | --- | --- | --- | --- | --- | --- | --- | --- | --- |
| OC[C@@H]1CNC[C@@H](O)[C@@H](O)[C@@H]1O | 17.2 | 25 | 14.7 | 0.3 | 157 | 594 | inactive | 0 | 812 | 1.5 | 65 | 420 |  |  |  |  |  |  |  | IC50 [3]: 71 µM |
| OC[C@H]1CNC[C@@H](O)[C@@H](O)[C@@H]1O | 16.6 | 15.8 | 0 | 14.2 |  |  |  | 0 |  | 0.9 |  | 442 | 41.4 | 16.8 | 18.9 | 0 | Active |  |  | inhibition (Canavalia ensiformis): 23% |
| C[C@H]1CNC[C@@H](O)[C@@H](O)[C@@H]1O | 22.2 |  |  | 0 |  |  |  | 4.3 | 335 | 6.8 |  | 876 | 29.4 | 37.6 | 0 | 0 | Active | 181 | 226 | inhibition (MDBK): Active; inhibition [14]: 49.2% |
| C[C@@H]1CNC[C@@H](O)[C@@H](O)[C@@H]1O | 39.9 |  |  | 6.9 | 14 | 139 | inactive | 0.4 | 101 | 20.6 | 14 | 198 |  |  | 37.8 |  |  | 64 | 12 |  |
